# LMPTP inh: blocks human LMPTP phosphatase. P24666. 360,000 tested, 0.22% active. inhibition, % at 20 µM. AID 651560. recombinant LMPTP-A, OMFP fluorogenic substrate, fluorescence intensity;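 active = compounds that cut the enzyme signal by at least half of the control window in the single-dose screen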;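 note: plate controls were DMSO wells with enzyme plus substrate for no effect and substrate without enzyme for full effect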
#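 Test system: LMPTP-A phosphatase enzyme. Amount: LMPTP-A at 0.625 nM final in the reaction. Reagent: OMFP substrate, 400 µM final. Times: 50 min at room temperature. Signal: endpoint fluorescence intensity from OMFP dephosphorylation. Read-out basis: % inhibition. Benchmarks: no-enzyme and uninhibited controls.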
# STEP inh: STEP (human) phosphatase inhibition | 360,000 tested, 0.25% active | inhibition, % at 20 µM | AID 588621 | P54829 | recombinant STEP, OMFP fluorogenic substrate, fluorescence;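 active = inhibition at 20 µM, scaled per plate between control wells, above about 37%, limit read from the data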;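 note: 0% = DMSO with enzyme and substrate and 100% = substrate only without enzyme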
# Target sequence (P54829 whole entry, looked up): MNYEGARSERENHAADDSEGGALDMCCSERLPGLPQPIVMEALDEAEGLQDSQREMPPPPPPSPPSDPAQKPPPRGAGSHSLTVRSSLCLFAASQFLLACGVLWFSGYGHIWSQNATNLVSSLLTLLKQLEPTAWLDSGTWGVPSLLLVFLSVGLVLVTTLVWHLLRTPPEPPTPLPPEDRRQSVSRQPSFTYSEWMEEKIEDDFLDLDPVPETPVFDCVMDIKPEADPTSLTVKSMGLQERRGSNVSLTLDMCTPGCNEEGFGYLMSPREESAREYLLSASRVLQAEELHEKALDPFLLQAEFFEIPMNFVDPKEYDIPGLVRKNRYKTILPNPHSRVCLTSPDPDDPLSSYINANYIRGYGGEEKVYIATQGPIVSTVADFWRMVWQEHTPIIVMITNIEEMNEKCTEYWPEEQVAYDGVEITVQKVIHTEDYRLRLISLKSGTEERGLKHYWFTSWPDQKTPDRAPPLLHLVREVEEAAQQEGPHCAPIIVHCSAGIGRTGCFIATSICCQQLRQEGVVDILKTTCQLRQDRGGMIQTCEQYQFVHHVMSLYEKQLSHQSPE
#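 Material: STEP (striatal-enriched tyrosine phosphatase) enzyme, cell-free; Compound dosing: 20 µM single dose in 1% DMSO; Technique: fluorescence read at 480 nm ex / 540 nm em; Times: reaction 20 min, ambient temperature; Medium: 50 mM Bis-Tris pH 6.0 with 2.5 mM DTT and 0.005% Tween 20; Also added: OMFP at 25 µM.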
# GRK2 inh: inhibitors of human GRK2 displacing RNA aptamer | P25098 | bead flow cytometry, FAM-aptamer displacement from GRK2 | inhibition of aptamer binding, % at 10 µM | 330,000 tested, 0.59% active;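 active = inhibition of aptamer binding above 40%, roughly 3 SD of noise, on plates passing a quality check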;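 note: median bead fluorescence of bound FAM aptamer so fluorescent compounds give negative values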
# Scp1 inh: Scp-1 (human) phosphatase inhibition. Q9GZU7. Recombinant Scp1, phosphopeptide, malachite green phosphate absorbance. inhibition, % at 20 µM. 340,000 tested, 0.88% active. AID 493091;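 active = inhibition above about 50% at 20 µM, limit read from the data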;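 note: plate controls were DMSO wells with enzyme for no effect and wells lacking enzyme for full effect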
#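 Test system: SCP-1 phosphatase catalytic domain, residues 76-261 | Compound dosing: One concentration, 20 µM, with 1.0% DMSO | Schedule: 45 min room-temperature reaction, 5 min colour, 30 min stabiliser | Detection: Absorbance at 630 nm | Read-out basis: % inhibition of SCP-1 phosphate liberation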
# SUMO1-SIM PPI: modulators of human SUMO1-mediated protein-protein interactions. P63165. SUMO1 binding to a labelled peptide, TR-FRET, 1 h. inhibition, % at 20 µM. 360,000 tested, 0.33% active. AID 602429; in the data active = inhibition above about 37%
# DNMT1 inh: DNMT1 (human) enzyme inhibition; P26358; DNMT1 molecular beacon, Hinp1I cleavage, fluorescence; inhibition (reported as % activation of signal), % at 10 µM; 360,000 tested, 0.83% active; AID 588458; in the data active = inhibition above about 50%
# * = called active by the depositor; · = no result given; + = active, no number. Rows were chosen to be rich in hits. Some 2.1% of all compounds tested hit in one or more screens of this group.
SMILES,LMPTP inh,STEP inh,GRK2 inh,Scp1 inh,SUMO1-SIM PPI,DNMT1 inh
Nc1nn2cc(-c3ccc(Br)cc3)nc2c2ccccc12,3,-4,0,0,65*,-3
Cc1ccc(N2CCN(C(CCc3ccccc3)C(=O)Nc3c(C)cccc3C)CC2)cc1 (centres undefined),2,·,·,·,-1,·
CCOC(=O)c1sc2nc3c(SCCC(=O)O)cc(C(=O)c4cc(OC)ccc4O)cn3c(=O)c2c1C,92*,96*,·,27,84*,104*
O=C(NCc1ccccc1)c1cc(C2CCCCN2S(=O)(=O)c2ccccc2)on1 (centres undefined),-1,-2,·,·,3,-6
Cc1cc(OC(C)C(=O)NCC(O)c2ccccc2)c2c(C)c(C)c(=O)oc2c1 (centres undefined),-1,-1,1,3,-7,0
O=C(Nc1ccc(C(F)(F)F)cc1)c1ccc(NC(=O)C2CCCO2)cc1 (centres undefined),40,52*,0,33,18,9
Cn1c2c(c(=O)n(C)c1=O)CS(=O)c1ccccc1N2 (centres undefined),-1,0,·,·,1,-1
CCCCNC(=O)c1[nH]c(=O)cnc1-c1ccccc1,0,0,·,·,-6,12
O=C(COc1ccccc1Cl)Nc1ccc(N2CCCC2)cc1,1,2,54*,1,-1,-2
COc1ccccc1NS(=O)(=O)c1cc(N=N/C(C(=O)Nc2ccc(Cl)cc2)=C(/C)O)ccc1C,0,4,0,-10,0,2
COC(=O)/C(C#N)=C/c1ccc(-c2ccc(S(N)(=O)=O)cc2)o1,1,-3,0,-4,-27,0
O=C(C=Cc1ccco1)c1cc(Cl)ccc1O,0,0,·,-8,-4,15
CCN1CCN(C2=CC3=CC(=C(C#N)C#N)CCC3CC2)CC1 (centres undefined),17,-205,·,-1,-95,+
O=c1c2c([N+](=O)[O-])cc([N+](=O)[O-])cc2sn1-c1ccc(Br)cc1,-1,0,0,94*,-18,-15
COc1ccccc1Nc1nn2c(=O)c3ccc(C(=O)NCc4cccnc4)cc3nc2s1,2,3,0,·,47*,51*
CS(=O)(=O)Nc1ccc2c(c1)[C@H]1C[C@H](CC(=O)NCc3ccccc3)O[C@H](CO)[C@H]1O2,-2,0,·,·,3,2
CCCCCCCCN1C(=O)[C@H](CC(=O)N2CCSCC2)C[C@@]2(C(=O)OC)CCCCC=C12,6,·,·,·,6,·
COc1ccccc1N1CCN(C2C(=O)Nc3ccccc3-n3nnnc32)CC1 (centres undefined),1,·,·,·,-3,·
NS(=O)(=O)c1ccc(CCNC(=O)c2cc3ccccc3s2)cc1,1,6,0,58*,9,2
CC[n+]1cccc(-c2nc3ccccc3s2)c1,-1,-3,15,4,-21,2
CC(=O)Nc1cc(-c2nn(C)c(=O)c3ccccc23)ccc1N1CCOCC1,-1,-4,0,-4,-7,4
COc1ccc(-n2c(SCC(=O)Nc3cccc(S(N)(=O)=O)c3)nc3ccccc3c2=O)cc1OC,0,-1,3,-5,37*,-3
Cc1cc2nc(-c3ccc(Cl)cc3)c(Cc3ccsc3)n2c(C)c1Br,2,·,·,·,9,·
CC(C)Oc1ccc(-c2nc(NCC3CCCO3)c3ccccc3n2)cc1 (centres undefined),51*,0,2,-4,4,7
O=C(Nc1ccc2nc(-c3ccco3)c(-c3ccco3)nc2c1)N1CCCCCC1,·,·,52*,88*,·,·
SMILES,LMPTP inh,STEP inh,GRK2 inh,Scp1 inh,SUMO1-SIM PPI,DNMT1 inh
CCOc1cccc(CNc2ccc(O)cc2)c1OCc1ccccc1Cl,22,-6,2,-8,44*,-46
CC(C)(C)NC(=O)C(c1ccccc1F)n1c(=O)c(-c2ccccc2)nc2ccccc21 (centres undefined),-1,·,·,·,24,·
COc1cc(NC(=O)N2CCc3nc(NCc4cccc(Oc5ccccc5)c4)ncc3C2)cc(OC)c1OC,3,3,·,·,4,-29
CCN(c1ccc(C)c(C)c1)S(=O)(=O)c1ccc2c(c1)CCN2C(=O)CCC(=O)O,0,2,0,-7,47*,-2
N#CC1=C2SCN(Cc3ccccc3)CN2C(=O)CC1c1cccs1 (centres undefined),6,48*,3,-1,3,-3
COc1ccc(C(=O)N2CCC(C)(C(=O)O)C2)c(OC)c1 (centres undefined),-1,-3,·,·,1,2
CCOc1ncccc1C(=O)OC(C)C(=O)Nc1ccc(N2CCOCC2)cc1 (centres undefined),0,-3,35,-2,-1,-14
CSc1ccccc1C(=O)OCC(=O)NC1CC1,4,-3,·,·,4,1
COc1ccc(/C(C)=N/Nc2ccccc2Cl)c(O)c1,0,9,6,27,58*,22
O=C(Nc1ccc(Nc2ccncc2)cc1)c1ccc(Nc2ccnc3ccc([N+](=O)[O-])cc23)cc1,78*,85*,·,0,128*,-70
OCCNc1nc2ccccc2nc1NCCO,-1,-1,0,-17,1,1
CCOc1ccc(C(=O)NCCC(=O)N2CCC3(CC2)NCCc2[nH]cnc23)cc1OCC,-2,1,2,-9,-3,0
O=C(NCCc1ccccc1)C1Cc2c(-c3ccc4c(c3)OCO4)ccnc2O1 (centres undefined),0,-1,·,·,3,0
C=CCN(CC=C)S(=O)(=O)c1ncn[nH]1,-3,2,3,0,44*,41
CC(=O)Nc1ccc(S(=O)(=O)NCC(C)NS(=O)(=O)c2ccc(NC(C)=O)cc2)cc1 (centres undefined),-1,-4,0,-8,-1,-1
O=C(N/N=C/c1ccc(Br)s1)c1ccco1,-1,-1,2,-7,-21,1
CCOc1ccccc1CNC(=O)C1CCCN(c2nnc(C)c3c(C)n(-c4ccccc4)nc23)C1 (centres undefined),6,-2,0,6,47*,2
COC(=O)c1cc(O)cc(OC)c1Oc1cc(C)cc(O)c1C(=O)O,11,2,24,58*,44*,16
CCc1ccccc1Nc1nn2c(=O)c3ccc(C(=O)NCc4ccccn4)cc3nc2s1,1,0,1,-14,39*,-5
CCN1C(=NCc2ccco2)N[C@@H](c2cccc(C(F)(F)F)c2)C(C(=O)OC)=C1C,-1,-2,0,4,-20,3
COc1cccc(/C=C2\SC(=S)N(CCCC(=O)N3CCCC3)C2=O)c1,2,-1,55*,-7,-39,0
CC1=C(C#N)C(=O)N(C2CCS(=O)(=O)C2)C(=O)/C1=C\c1ccco1 (centres undefined),·,·,100*,·,·,·
COc1ccccc1CNC(=O)/C=C/c1ccc(S(=O)(=O)NCc2ccco2)cc1,-1,3,62*,24,-11,-5

# From PubChem
